An excerpt weighted towards active compounds, which were near 3.8% of everything screened.
KCNQ1 block – blocks the human KCNQ1 potassium channel | P51787 | CHO-K1 KCNQ1, FluxOR thallium flux fluorescence; stronger effect = higher value | B-score at 10 µM | hit rate 1.3% among 310,000 | AID 2642;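 active = compounds whose thallium flux B-score, printed positive for inhibition, exceeds three library SD while starting fluorescence stays within three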;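 also: channel opened by potassium depolarization with thallium stimulus after 20 min compound exposure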
KCNK3 block – human KCNK3 channel inhibition, primary screen; CHO-KCNK3 thallium flux, FluxOR fluorescence; stronger effect = lower value; AID 602410; B-score at 10 µM; O14649; hit rate 0.84% among 340,000;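 active = B-score under library mean minus 4 SD, starting fluorescence ratio at most library mean plus 5 SD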;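 also: more negative B-score means stronger inhibition of thallium flux through KCNK3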
KCNK9 inh – blocks the human KCNK9 two-pore domain potassium channel. B-score at 10 µM. Q9NPC2. AID 488922. hit rate 1.2% among 310,000. HEK293 KCNK9, FluxOR thallium flux fluorescence; stronger effect = lower value;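 active = ratio B-score over 3 SD below the library mean, with starting fluorescence within 5 SD of its mean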;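 also: negative B-score means less thallium flux so channel inhibition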
KCNQ1 act – human KCNQ1 channel potentiation or activation. P51787. CHO-K1 KCNQ1, thallium flux FluxOR fluorescence; stronger effect = higher value. B-score at 10 µM. hit rate 0.35% among 310,000. AID 2648;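 active = fluorescence ratio B-score, a plate-corrected score, at least three library SD, with initial intensity B-score within 5 SD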
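Assay system: stable KCNQ1 CHO-K1 line; medium: assay buffer, equal DMSO in all wells; timing: 90 min dye loading and 20 min compound exposure, both at room temperature; technique: kinetic FluxOR thallium fluorescence, 10-s 1-Hz baseline, 110-s post-stimulus read; read-out basis: B score of baseline-normalized fluorescence ratio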
Kir21 block – blocks the mouse Kir2.1 inward-rectifier potassium channel; P35561; HEK293-Kir2.1, FluxOR thallium flux fluorescence; stronger effect = lower value; B-score at 10 µM; hit rate 0.85% among 310,000;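 active = fluorescence ratio B-score at or below minus 3 SD of library scores, with starting-brightness B-score within 2 SD, cut at about -4.2 in these data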;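 also: channel flux triggered by added potassium and thallium sulfate stimulus; B-score of peak minus minimum fluorescence over baseline after thallium stimulus; more negative B-score means stronger Kir2.1 block with less thallium influx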
Target sequence (P35561 whole entry, looked up): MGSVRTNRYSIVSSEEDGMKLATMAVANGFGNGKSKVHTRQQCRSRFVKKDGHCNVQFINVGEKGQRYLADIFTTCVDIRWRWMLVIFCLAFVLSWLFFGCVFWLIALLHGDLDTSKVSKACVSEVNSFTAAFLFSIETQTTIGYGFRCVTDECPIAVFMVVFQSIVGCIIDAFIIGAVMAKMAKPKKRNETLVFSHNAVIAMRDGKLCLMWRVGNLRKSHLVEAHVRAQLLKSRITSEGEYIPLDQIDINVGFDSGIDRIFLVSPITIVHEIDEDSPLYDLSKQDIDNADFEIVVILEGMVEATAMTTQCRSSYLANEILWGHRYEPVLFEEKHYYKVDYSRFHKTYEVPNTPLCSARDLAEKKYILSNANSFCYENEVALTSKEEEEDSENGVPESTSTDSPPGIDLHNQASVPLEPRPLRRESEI
hERG protect – compounds protecting human hERG from proarrhythmic drug block | Q12809 | CHO-hERG, FluxOR thallium flux, dofetilide IC70 present | hit rate 0.51% among 310,000 | activation (rescue from dofetilide block), less the hit threshold, % at 10 µM;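 active = activation above the mean of controls blocked by dofetilide plus 5 SD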;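 also: thallium influx through hERG after potassium depolarization seen as dye fluorescence rise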
KCNQ1 block val – confirmation of human KCNQ1 potassium channel inhibitors; inhibition, % at 10 µM; AID 588353; shares compounds with KCNQ1 block; hit rate 93% among 1,600; KCNQ1 cell line, FluxOR thallium flux fluorescence;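 active = primary screen active, with duplicate mean exceeding buffer control mean plus 3 SD of buffer wells, cut at about 28% in these data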;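 also: 0% = buffer control ratio and 100% = XE991 inhibitor control ratio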
CHO Tl flux – KCNQ1 inhibitor counter-screen hit in parental CHO cells. shares compounds with KCNQ1 block. parental CHO-K1, FluxOR thallium flux fluorescence ratio; stronger effect = lower value; zero means no signal rise above baseline. fluorescence ratio (Tl flux) at 10 µM. hit rate 21% among 1,600;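 active = mean of duplicate thallium-flux fluorescence ratios in parental host cells more than 5 SD below the buffer control mean, cut at about 0.38 in these data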;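 also: ratio is peak minus minimum fluorescence divided by baseline fluorescence; actives read low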
KCNQ1 APC inh – human KCNQ1 inhibition validated by electrophysiology; shares compounds with KCNQ1 block; KCNQ1-CHO cells, automated patch clamp current; calls only at 10 µM; hit rate 20% among 490;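 active = KCNQ1 current drop exceeding 3 SD of negative control wells, seen in both duplicate runs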;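 also: steady state current during a 2 s step from -80 to +40 mV; negative values mean current inhibition and positive values mean potentiation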
KCNQ2 inh – rat KCNQ2 inhibition in KCNQ1 inhibitor specificity screen. inhibition, % at 10 µM. shares compounds with KCNQ1 block. hit rate 71% among 1,600. KCNQ2 cells, FluxOR thallium flux fluorescence;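 active = mean percent inhibition of the KCNQ2 thallium signal more than 5 SD above the buffer-only control wells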;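 also: KCNQ2 expressed in CHO cells; 0% = buffer control wells and 100% = XE-991 inhibitor control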
KCNQ1-KCNE1 inh – human KCNQ1/KCNE1 inhibition in KCNQ1 specificity screen | hit rate 77% among 1,600 | KCNQ1/KCNE1 cells, FluxOR thallium flux fluorescence | shares compounds with KCNQ1 block | AID 652147 | inhibition, % at 10 µM;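 active = mean percent inhibition of duplicate wells above the buffer-only control mean plus 3 SD of those controls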;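 also: 0% = buffer only wells and 100% = XE-991 inhibitor control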
Active calls of the source: *; i = inactive; · = no result shown; + = active, no number.

SMILES | KCNQ1 block | KCNK3 block | KCNK9 inh | KCNQ1 act | Kir21 block | hERG protect | KCNQ1 block val | CHO Tl flux | KCNQ2 inh | KCNQ1-KCNE1 inh | others
CCCSc1nsc(NC(=O)Nc2ccc(F)cc2F)n1 | 11* | i | i | i | 2.3 | -4 | 58* | 0.54 | i | i
CC(C)n1nnnc1SCC(=O)NC1CCCC1 | i | i | i | i | -1.1 | -6 | · | · | · | ·
CCOc1ccc(OCCC(=O)OCC(=O)N2CCN(S(=O)(=O)c3ccc(Cl)cc3)CC2)cc1 | i | i | i | i | -1.5 | -4 | · | · | · | ·
O=C(CSc1nnc(-c2ccncc2)n1Cc1ccco1)Nc1ccccc1Cl | i | i | i | i | -2.7 | -15 | · | · | · | ·
OC1CCN(Cc2cccc3ccccc23)CC1 | i | i | i | i | -2.7 | -9 | · | · | · | ·
Cc1ccsc1C(=O)N1CCCC(C(=O)c2cc(F)ccc2F)C1 (configuration not stated) | i | i | i | i | -1.5 | -15 | · | · | · | ·
COc1ccc(Cn2c(CO)cnc2SCC(=O)Nc2cccc(NC(C)=O)c2)cc1 | i | i | i | i | 0.01 | -12 | · | · | · | ·
CC(=O)c1cccc(NC(=O)c2cccc3ccccc23)c1 | i | i | i | i | 1.1 | -7 | · | · | · | ·
CC(=O)N1c2c(cc(Br)cc2S(=O)(=O)NCc2cccnc2)CC1C (configuration not stated) | i | i | i | i | 0.85 | -3 | · | · | · | ·
CCc1ccc(NC(=O)c2cnc(N3CCN(c4ccccn4)CC3)c3ccccc23)cc1 | 8* | i | i | i | 0.55 | -27 | 89* | 0.37* | 104%* | 141%*
Cc1cccc(C(=O)N2CCCC(N3CCN(c4ccccc4F)CC3)C2)n1 (configuration not stated) | i | i | i | i | -0.04 | -10 | · | · | · | ·
CCOc1ccc(-n2c(=S)sc3c(=O)[nH]c(SCC(=O)C(C)(C)C)nc32)cc1 | 6* | i | i | i | 1.5 | -6 | 92* | 0.47 | i | 60%* | KCNQ1 APC inh=+
O=C(COC(=O)c1c2c(nc3ccccc13)/C(=C/c1cccc([N+](=O)[O-])c1)CCC2)NC1CCS(=O)(=O)C1 (configuration not stated) | i | i | i | i | -1.4 | -7 | · | · | · | ·
CCOC(=O)N1CCN(C(=O)c2cc3cc(Cl)ccc3[nH]2)CC1 | i | i | i | i | 0.66 | -8 | · | · | · | ·
CC(C)CC(NS(=O)(=O)OCC(Cl)(Cl)Cl)c1ccccc1 (configuration not stated) | 12* | i | i | i | 0.29 | -19 | 56* | 0.44 | 65%* | i
CCn1c(=S)sc2c(=O)[nH]c(SCC(=O)Nc3cc(OC)ccc3OC)nc21 | 10* | i | i | i | 2 | -18 | 66* | 0.45 | i | 89%*
O=C(CN1C2=NCCN2c2ccccc21)C12CC3CC(CC(C3)C1)C2 | 11* | i | i | i | 0.59 | -9 | 70* | 0.43 | 74%* | 40%*
Cc1ccc2cc(CN(CCN(C)C)C(=S)Nc3ccccc3)c(=O)[nH]c2c1C | 7* | i | i | i | 0.35 | 12* | 56* | 0.51 | i | 86%*
COc1ccc(-c2nnc(SCc3ccccn3)n2C)cc1 | i | i | i | i | 0.04 | -9 | · | · | · | ·
O=S(=O)(NCCC1=CCCCC1)c1ccc(Br)cc1 | 7* | i | i | i | -0.51 | -14 | 99* | 0.45 | 106%* | 150%* | KCNQ1 APC inh=+
S=C(NCc1ccco1)Nc1ccc(Oc2ccccc2)cc1 | 8* | i | i | i | -0.01 | -18 | 45* | 0.43 | 59%* | 66%*
COc1ccccc1-c1cnn2c(NCCc3ccccc3)cc(C)nc12 | 7* | i | i | i | -0.69 | -9 | 66* | 0.41 | 75%* | 119%*
O=C(Cn1ncc2c([nH]c3ccccc32)c1=O)NCCCN1CCN(c2ccccc2)CC1 | i | i | i | i | -1.8 | -5 | · | · | · | ·
Cc1ccc(Cl)cc1N1CCN(C(=O)COc2ccc3c(c2)CCC3)CC1 | 7* | i | i | i | 0.9 | -6 | 118* | 0.42 | 121%* | 170%* | KCNQ1 APC inh=i
CC(C)(C)c1ccc(C(=O)NCC(=O)OCC(=O)N2CCCC2)cc1 | · | i | · | · | · | · | · | · | · | ·
SMILES | KCNQ1 block | KCNK3 block | KCNK9 inh | KCNQ1 act | Kir21 block | hERG protect | KCNQ1 block val | CHO Tl flux | KCNQ2 inh | KCNQ1-KCNE1 inh | others
O=C(CCCOc1ccccc1)NNC(=O)c1ccncc1 | · | i | · | · | · | · | · | · | · | ·
CCCCSc1ccc2nc(-c3ccc(C#N)cc3)cn2c1 | 7* | i | i | i | 0.3 | -13 | 104* | 0.56 | 67%* | 92%* | KCNQ1 APC inh=+
Cc1cc(C)cc(NC(=O)CN2CCC(C(=O)c3ccccc3)CC2)c1 | i | i | i | i | 0.26 | -9 | · | · | · | ·
CCN1C(=O)c2cccc3c(N)ccc(c23)C1=O | 24* | i | i | i | -23 | -42 | + | 0.011* | i | i
Cc1cc2cc3c(cc2nc1SCC(=O)N1c2ccccc2CC1C)OCO3 (configuration not stated) | 6* | i | i | i | 1 | -4 | 100* | 0.35* | 78%* | 90%*
O=C(Nc1cccc([N+](=O)[O-])c1)c1cnccn1 | i | i | i | i | 0.9 | 0 | · | · | · | ·
CCOc1cc2c(cc1OC)C(NC(=O)c1ccco1)CC2=O (configuration not stated) | i | i | i | i | -1.9 | -8 | · | · | · | ·
N=c1n(Cc2ccccc2)c2ccccc2n1CC(O)COc1ccc(Cl)cc1Cl (configuration not stated) | i | i | i | i | -4.2 | -11 | · | · | · | ·
COCCn1c(SCC(=O)Nc2cccnc2Cl)nc2ccccc21 | · | i | · | · | · | · | · | · | · | ·
CC1Sc2ccc(S(=O)(=O)N3CCC(C(=O)Nc4ccc(Cl)cc4)CC3)cc2NC1=O (configuration not stated) | 11* | i | i | i | 0.07 | -21 | 144* | 0.38* | 104%* | 168%*
Cc1c(C(=O)NCCC2=CCCCC2)sc2ncnc(N3CCCCC3C)c12 (configuration not stated) | 8* | i | i | i | 1.6 | -17 | 164* | 0.33* | 150%* | +
